Activity calls are given as the source filed them. The rule behind the calls is not given here.

In data set [1] the test system is Trypanosoma brucei. The data set is described as follows: Antitrypanosomal activity against bloodstream Trypanosoma brucei assessed as increase in 1K2N cells after 7 hrs by DAPI staining-based fluorescence microscopy. Format: functional, organism-based. An outline of the steps:
(§1)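 After 7 h with or without drug, trypanosomes were stained with DAPI and imaged by single-cell fluorescence microscopy with DIC. Nuclei (N) and kinetoplasts (K) were counted per cell to give the distribution of organelle configurations.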

The subject of data set [2] is Trypanosoma brucei. The data set is described as follows: Antitrypanosomal activity against bloodstream Trypanosoma brucei assessed as reduction in 1K1N cells after 7 hrs by DAPI staining-based fluorescence microscopy. Format: functional, organism-based. An outline of the steps: as §1
Data set [3] concerns Trypanosoma brucei. The data set is described as follows: Reduction of 2C to 4C equivalents of DNA in bloodstream Trypanosoma brucei after 7 hrs by DAPI staining-based fluorescence microscopy (reference value: 40 %). Format: functional. More on the design: scale not given: the % may be the effect or the level left.
Data set [4] deals with Trypanosoma brucei. The experiment in a line: Antitrypanosomal activity against bloodstream Trypanosoma brucei assessed as increase in 4C equivalents of DNA after 7 hrs by DAPI staining-based fluorescence microscopy (reference value: 25 %). Type of data set: functional.
Data set [5] concerns Trypanosoma brucei. The experiment in a line: Antitrypanosomal activity against bloodstream Trypanosoma brucei assessed as DNA profile alteration after 7 hrs by propidium iodide staining-based flow cytometry. Format: functional, organism-based. The method, boiled down:
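Trypanosomes were incubated 7 h with drug or without (control), then stained with propidium iodide. Flow cytometry analysed 10,000 events, and DNA content per cell (2C, 2C-4C, 4C populations) was quantified.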
For orientation: In flow cytometry, cells or beads pass a laser one at a time.

Data set [6] relates to Trypanosoma brucei. The data set is described as follows: Inhibition of transferrin receptor-mediated endocytosis in bloodstream Trypanosoma brucei at 8 uM after 7 hrs by flow cytometry.
The subject of data set [7] is Trypanosoma brucei brucei. The data set is described as follows: Antitrypanosomal activity against Trypanosoma brucei brucei CA427 infected in Swiss Webster mouse assessed as mouse mortality at 10 mg/kg, po bid by hemocytometer. Type of data set: functional, organism-based. More on the design: dose 10 mg/kg. An outline of the steps:
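Mice were infected with 10^4 T. brucei brucei CA427 cells. From 24 h post-infection, they were dosed orally at 10 mg/kg twice per day (20 mg/kg/day). Daily parasitemia and survival were followed against untreated control mice.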

Data set [8] has as its system Trypanosoma brucei brucei. The experiment in a line: Antitrypanosomal activity against Trypanosoma brucei brucei CA427 infected in Swiss Webster mouse assessed as mouse survival at 10 mg/kg, ip bid by hemocytometer (reference value: 5 days). Type of data set: functional. The following applies: route intraperitoneal.
The test system of data set [9] is Trypanosoma brucei brucei. The experiment in a line: Antitrypanosomal activity against Trypanosoma brucei brucei CA427 infected in Swiss Webster mouse assessed as reduction in replication rate at 10 mg/kg, ip bid measured on day 3 by hemocytometer. Format: functional, organism-based. Set-up: dose 10 mg/kg. The method, boiled down:
(§2)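 Mice were infected with 10^4 T. brucei brucei CA427 cells. From 24 h post-infection, they were dosed i.p. at 10 mg/kg twice per day (20 mg/kg/day). Blood parasitemia was measured each day against untreated control mice.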

The subject of data set [10] is Trypanosoma brucei brucei. The data set is described as follows: Antitrypanosomal activity against Trypanosoma brucei brucei CA427 infected in Swiss Webster mouse assessed as delayed detection of trypanosomes in blood at 10 mg/kg, ip bid after 24 hrs by hemocytometer. Format: functional, organism-based. More on the design: dose 10 mg/kg. An outline of the steps:
as §2

The next data set deals with Mus musculus. The data set is described as follows: Toxicity in Swiss Webster mouse infected with Trypanosoma brucei brucei CA427at 40 mg/kg, po. Type of data set: organism-based. Set-up: dose 40 mg/kg, route oral. The following applies: in vivo. The method, boiled down:
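Infection used 10^4 T. brucei brucei CA427 cells per mouse. Beginning 24 h later, mice received 40 mg/kg once per day in a multi-day regimen. Blood was checked for parasites over 3 days against untreated infected controls, and drug-related toxicity was noted.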

Another data set relates to Brain. The experiment in a line: Drug uptake in BALB/c mouse brain at 40 mg/kg, po after 24 hrs. Type of data set: ADME, organism-based. Set-up: dose 40 mg/kg, route oral. The settings on record: in vivo. The method, boiled down:
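Mice received a single oral dose of 40 mg/kg. Drug levels in plasma and brain tissue were measured over 24 hours.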

Data set [11] deals with Trypanosoma brucei brucei. The experiment in a line: Antitrypanosomal activity against bloodstream form Trypanosoma brucei brucei Lister 427 after 48 hrs by hemocytometer. Type of data set: functional, organism-based. The settings on record: Lister 427, 48 h. The method, boiled down: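 Bloodstream Lister 427 cells were seeded at 2 × 10^3 cells/ml in HMI-9 medium and given drug from 200X DMSO stocks, with DMSO as control. Three independent experiments, each dose in duplicate (n = 6).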

Consider `Fc1cccc(COc2ccc(Nc3ncnc4ccc(-c5cccc(N6CCOCC6)c5)cc34)cc2Cl)c1`, for which the result (with Trypanosoma brucei [1]; with Trypanosoma brucei [2]; in the data set on Trypanosoma brucei [5]; in data set [9]; in data set [10]) was Active. Moreover, the Activity with Trypanosoma brucei [3] is 25%; in the data set with Trypanosoma brucei [4] it was 40%; with Mus musculus it was “Toxic”. In the data set with Trypanosoma brucei [6], the inhibition result is “inactive”. The outcome in data set [7] was inactive. Also, in data set [8], the Survival came to 9 days. The same molecule had a Drug uptake with Brain of 5%. In [11], a half-maximal effect (EC50) was put at 0.042 µM.

These data come from ChEMBL document CHEMBL2346527, “Kinase scaffold repurposing for neglected disease drug discovery: discovery of an efficacious, lapatinib-derived lead compound for trypanosomiasis” (J Med Chem, 2013).
